Assay results taken from the EternaBench riboswitch data.

Tested on: MS2 coat protein
Assay: apparent Kd, MS2 coat protein; higher = weaker binding; RNA-MaP array; FMN 200 µM where present
How it was run: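 Two titrations, one without ligand and one with constant ligand, were run with SNAP-549-labelled MS2 coat protein from 0.7 or 1.5 nM, doubling to 3 µM. The targets were designs transcribed by stalled E. coli RNA polymerase on Illumina sequencing-chip clusters, in 100 mM Tris-HCl pH 7.5, 80 mM KCl, 4 mM MgCl2, BSA, DTT, yeast tRNA and Tween-20. The apparent Kd is the median of filtered per-cluster binding-curve fits, with green signal normalised to red-channel RNA signal and control-cluster median Fmax.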

[1] = designed as: OFF switch for flavin mononucleotide, no ligand
[2] = ligand present: flavin mononucleotide, designed as: OFF switch for flavin mononucleotide
[3] = designed as: ON switch for flavin mononucleotide, no ligand
[4] = ligand present: flavin mononucleotide, designed as: ON switch for flavin mononucleotide

Row | Sequence | apparent Kd [1] [nM] | apparent Kd [2] [nM] | apparent Kd [3] [nM] | apparent Kd [4] [nM]
1 | GUAGGGUCAGGAUAUACUGGCUGAGGGAUGUAUUGUAGUUGGUAGAAGGGACAUGAGGAUCACCCAUGUAAGUA | 35.4 | 34 |  | 
2 | GGUUGGCGAGGAUAUACAUGAGGAUCACCCAUGUGGUCCUGCGAUAGAAUCGCCCUUUGUAGAAGGCGCGGGUC | 67 | 55.2 |  | 
3 | AAAAGACAUGAGGAUCACCCAUGUCAAGACGUAGGAGGAUAUGUCGUGAAAAAAGACUUGACAGAAGGCCUGUGUC |  |  | 18.7 | 15.4
4 | GCAGCAUCUGCAGGAUAUCAGCACGUGUAGUGCUGAGAAGGGCACAUGAGGAUCACCCAUGUGAUCAAUUAAUAUAGAUGCUGC | 5.78 | 15.8 |  | 
5 | GGUCCACAUGAGGAUCACCCAUGUUAGGAUAUCUCCUGCCUCCUAAAUGGAAGCAGACAGAGAAGGAACAUCAA | 21.9 | 84.4 |  | 
6 | AACUGACAUGAGGAUCACCCAUGUCAGGAUAUGACUUGACGAAAUAAAACACGUCAUGUCAGAAGGGACAUGAA | 17.4 | 15.2 |  | 
7 | GAUUGACAUGAGGAUCACCCAUGUGAGGAUAUCGGCUGGACCGUGUUGGCUUCCGUCUCGAGAAGGCGCAUAGG | 16 | 23.3 |  | 
8 | UAUUAGCUAGGAUAUACAUGAGGAUCACCCAUGUCACGGGUCAACUUGUCCUAUGCGUGUAGAAGGAGCGACCC | 17.7 | 21.7 |  | 
9 | UUUACAUGAGGAUCACCCAUGUAUGUCACCCAUGUGUGUAAUCAGGAUAUGAUAUCAAUAAUAAAUUAGAAGGGAUAACAUGAG |  |  | 59.5 | 75.1
10 | AUAGGGCUACACUGAAAGACACAUGAGGAUCACCCAUGUGAGAGAAGGGCUUCUGGAGGGCUGAGGUAGGAUAUUUCACCUGGG | 18.6 | 22.6 |  | 
11 | UUCAAAUUCGUAGGAUAUGUAUAAAUUUUCUACAUGAGGAUCACCCAUGUUUCCAUUUUAAAUUGACAGAAGGACGUAAUCUAA |  |  | 30 | 9.73
12 | AUUAUUUAUAGUUAUUGGUAUUUGACAGAAGGUGAAAGUGUCACAUGAGGAUCACCCAUGUUCUUCAAGGAUAUGUUGGUAUAC |  |  | 66.1 | 11.8
13 | GGAAGAAUGAUACCUUUUUAUUACAUGAGGAUCACCCAUGUGCAGGAUAUCGAUUAUUAUAGUUUCGAGAAGGGCAAGAAUUGU | 19.7 | 52.4 |  | 
14 | UUAUGCUGAGAGAAGGUUCAAACUACAUAUUGCACACAUGAGGAUCACCCAUGUUGGUGAAUAAGAAAGGAUAUUUUACUGUAU | 20.1 | 16.9 |  | 
15 | GAGUGGAAGGCCGCUACAUGAGGAUCACCCAUGUGCUAAGCACAGGAUAUCGCGUGGGCCCGACGCGAGAAGGGUGACGGCCUG |  |  | 582 | 246
16 | CUUCUGUCAGGAUAUGCGAAUCACCACUAGGUCAGUGGUGAGCAGAAGGGACAUGAGGAUCACCCAUGUAAAGU | 37 | 166 |  | 
17 | AGUUAAUAUCGAGGAUAUCCUCUACCACAUGAGGAUCACCCAUGUAUGCAUGGAGAAGGCGAUAUUAACAGCAUGUUACAUGCA |  |  | 157 | 8.62
18 | UUGGACGUCGUAGGAUAUGUAGGAAAUUCCUACAUGAGGAUCACCCAUGUUGACAUGGAAGAAGGACAGAAGGACGAUGUCCAU |  |  | 262 | 12.4
19 | AAGAGUAGAGGAUAUACAUGAGGAUCACCCAUGUAAUCCAGAUAAGGAAGCAUGGCGUGUAGAAGGCUGCAUGA | 38.5 | 42.4 |  | 
20 | UUAUAAAGUGUGAGGAUAUGCUGGUCCAUAGAUCAGCAGAAGGCACAUGAGGAUCACCCAUGUAAUAUAUUUUU | 28.8 | 133 |  | 
21 | AUAAAACAUGAGGAUCACCCAUGUCAGUUAUCAUGAGGAUAUCCGCCGACCCGGGCGUAAGGAGAAGGCAUAUAAU |  |  | 39.3 | 20.1
22 | CAGACCGGCAUAGGAUAUGUCGACAUGAGGAUCACCCAUGUAAGCCUUGUCUGGUCCGGUGUGUGACAGAAGGAUGUCGGCCAU | 37.7 | 26.4 |  | 
23 | AAAGUGUCAGGAUAUUGUUAGUUUAGUUGUUUGUAUUAGUUCGAGAAGGGACAUGAGGAUCACCCAUGUUGAAA | 34 | 32.9 |  | 
